Measurements reported in ChEMBL document CHEMBL4354848, “Molecular Design and Synthesis of Ivermectin Hybrids Targeting Hepatic and Erythrocytic Stages of Plasmodium Parasites” (J Med Chem, 2020).
The source made the active and inactive calls. The calls are words filed in the database; no cut-off is given here.

Assays:
[1] = tested on: Plasmodium berghei; assay: Antiplasmodial activity against luciferase expressing Plasmodium berghei sporozoites infected in human HuH7 cells assessed as reduction in parasite load preincubated for 1 hr followed by parasite infection and measured after 46 hrs by bioluminescence assay; format: functional, organism-based
Method in brief: (§1)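 Huh7 hepatoma cells seeded at 1x10^4/well, left overnight at 37 °C, 5% CO2. Serial dilutions from 10 mM DMSO stocks in medium with gentamicin and amphotericin B added 1 h before 1x10^4 firefly luciferase-expressing P. berghei sporozoites from An. stephensi salivary glands. Spin 1800 xg for 5 min, then culture. Parasite load read by bioluminescence. DMSO and atovaquone as controls. IC50 from nonlinear regression of normalized curves.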

[2] = tested on: Huh-7; assay: Cytotoxicity against human HuH7 cells infected with luciferase expressing Plasmodium berghei sporozoites assessed as reduction in cell viability preincubated for 1 hr followed by parasite infection and measured after 48 hrs by alamar blue assay; format: cell-based; conditions: huh-7, 46 h, in the assay text read “46 hrs” for “48 hrs”
Method in brief: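 Huh7 cells were pre-treated for 1 h with serial dilutions from 10 mM DMSO stocks, then infected with luciferase-expressing P. berghei sporozoites and spun at 1800 xg for 5 min. Cultures were kept at 37 °C, 5% CO2. Viability was read by Alamar Blue added at 46 h post infection, following the manufacturer's instructions.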

[3] = tested on: Anopheles stephensi; assay: Insecticidal activity against compound treated Balb/c mouse blood fed Anopheles stephensi assessed as effect on mosquito survival at 1 mg/kg, po administered via gavage 24 hrs prior to blood feed for 20 mins under dark condition and measured daily up to 14 days post blood feed; format: functional, organism-based
Method in brief: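 Balb/c mice (6-8 weeks) received a single oral dose of 1 mg/kg as a suspension in sunflower oil. Controls got DMSO in sunflower oil. At 24 h, ~30 mosquitoes per mouse fed for ~20 min in the dark. Blood ingestion was confirmed visually, and survival was scored daily up to 14 days.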

[4] = tested on: Plasmodium falciparum; assay: Antiplasmodial activity against chloroquine-sensitive ring-stage synchronized cultures of Plasmodium falciparum NF54 incubated for 48 hrs by SYBR green I dye based flow cytometry; format: functional, organism-based
Method in brief: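 Ring-stage synchronized PfNF54 cultures (2.5% hematocrit, ~1% parasitemia) exposed to compounds or DMSO vehicle for 48 h at 37 °C under 5% CO2/5% O2. Stocks in DMSO diluted in RPMI 1640-based medium with Albumax, HEPES, hypoxanthine. ~800 000 cells stained with SYBR green I for 20 min in the dark; ~100,000 events counted by flow cytometry. Triplicates, at least three experiments.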

[5] = tested on: Plasmodium berghei; assay: Antiplasmodial activity against luciferase expressing Plasmodium berghei sporozoites infected in human HuH7 cells assessed as reduction in parasite load at 1 to 10 uM preincubated for 1 hr followed by parasite infection and measured after 46 hrs by bioluminescence assay; format: functional, organism-based; method in brief: as §1
[6] = tested on: Plasmodium berghei; assay: Potency index, ratio of ivermectin IC50 to test compound IC50 for antiplasmodial activity against luciferase expressing Plasmodium berghei sporozoites infected in human HuH7 cells; format: functional
[7] = tested on: Plasmodium falciparum; assay: Potency index, ratio of ivermectin IC50 to test compound IC50 for antiplasmodial activity against chloroquine-sensitive ring-stage synchronized cultures of Plasmodium falciparum NF54; format: functional
[8] = Plasmodium falciparum, NF54, 48 h, read-out: IC50

Row | IC50 ([1]; Plasmodium berghei, Huh-7) | IC50 [4] | IC50 [4, 8] | IC50 ([4]; read-out: IC50) | IC50 [1] | Molecule | Activity [2] | Activity [3] | Activity [5] | Ratio IC50 [6] | Ratio IC50 [7]
1 | 0.7 nM |  |  |  |  | O=C1C(O)=C([C@H]2CC[C@H](c3ccc(Cl)cc3)CC2)C(=O)c2ccccc21 [ATOVAQUONE] |  |  |  |  | 
2 | 4560 nM | Not Active |  |  |  | CC[C@H](C)[C@H]1O[C@]2(CC[C@@H]1C)C[C@@H]1C[C@@H](C/C=C(\C)[C@@H](O)[C@@H](C)/C=C/C=C3\CO[C@@H]4[C@H](O)C(C)=C[C@@H](C(=O)O1)[C@]34O)O2 [IVM AGLYCONE] | Non-Toxic | inactive | Active |  | 
3 | 503 nM |  | 50.2 nM |  |  | CCOC(=O)c1c(C)nc(OCc2cn(CC(=O)O[C@@H]3/C(C)=C/C[C@@H]4C[C@@H](C[C@]5(CC[C@H](C)[C@@H]([C@@H](C)CC)O5)O4)OC(=O)[C@@H]4C=C(C)[C@@H](O)[C@H]5OC/C(=C\C=C\[C@@H]3C)[C@]54O)nn2)nc1-c1cc(OC)c(OC)cc1[N+](=O)[O-] | Non-Toxic | inactive | Active | 3 | 5
4 |  |  |  |  |  | IVERMECTIN [listing 1 of 2 here] |  | Active |  |  | 
5 |  |  |  |  |  | CC[C@H](C)[C@H]1O[C@]2(CC[C@@H]1C)C[C@@H]1C[C@@H](C/C=C(\C)[C@@H](OC(=O)Cn3cc(COc4nc(C)c(C(=O)OC(C)C)c(-c5cccc([N+](=O)[O-])c5)n4)nn3)[C@@H](C)/C=C/C=C3\CO[C@@H]4[C@H](O[Si](C)(C)C(C)(C)C)C(C)=C[C@@H](C(=O)O1)[C@]34O)O2 | Non-Toxic |  | inactive |  | 
6 | 990 nM |  | 110 nM |  |  | CCOC(=O)c1c(C)nc(OCc2cn(CC(=O)O[C@@H]3/C(C)=C/C[C@@H]4C[C@@H](C[C@]5(CC[C@H](C)[C@@H]([C@@H](C)CC)O5)O4)OC(=O)[C@@H]4C=C(C)[C@@H](O)[C@H]5OC/C(=C\C=C\[C@@H]3C)[C@]54O)nn2)nc1-c1ccccc1 | Non-Toxic |  | Active |  | 11
7 |  |  |  | 520 nM | 1640 nM | IVERMECTIN [listing 2 of 2 here] |  |  |  |  | 
8 | 911 nM |  | 161 nM |  |  | CC[C@H](C)[C@H]1O[C@]2(CC[C@@H]1C)C[C@@H]1C[C@@H](C/C=C(\C)[C@@H](OC(=O)Cn3cc(COc4nc(C)c(C(=O)OC(C)C)c(-c5cccc([N+](=O)[O-])c5)n4)nn3)[C@@H](C)/C=C/C=C3\CO[C@@H]4[C@H](O)C(C)=C[C@@H](C(=O)O1)[C@]34O)O2 | Non-Toxic |  | Active |  | 3
